Hits are enriched below; roughly 2% of the tested compounds scored in any of these assays.
ARNT-TACC3 inh: disruptors of human ARNT/TACC3 interaction. Q9Y6A5. AlphaScreen His-ARNT PAS-B/GST-TACC3 binding, luminescence; TACC3 fragment carries E629A point mutation. inhibition, % at 9.99 µM. actives 0.66% (n = 390,000). AID 623870;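 active = mean inhibition of replicates at least 50% and at least half of replicates each reaching 50%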;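 also: 0% = complete ARNT plus TACC3 wells and 100% = ARNT alone without TACC3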
NSD2 HMT inh: inhibitors of human histone methyltransferase NSD2; inhibition, % at 12.5 µM; actives 0.54% (n = 310,000); NSD2 peptide methylation, AlphaScreen, 120 min; AID 743445; in the data active = inhibition above about 50%
SR-BI DiI inh: mouse SR-BI HDL lipid transfer inhibition. inhibition, % at 12.5 µM. ldlA[mSR-BI] CHO cells, DiI-HDL uptake fluorescence, 3 h. Q61009. actives 0.96% (n = 320,000);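 active = mean replicate inhibition of at least 70% and a set share of replicates each scoring 70 or more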;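 also: 0% = median of neutral control wells and 100% = median of positive control wells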
Target sequence (Q61009 whole entry, looked up): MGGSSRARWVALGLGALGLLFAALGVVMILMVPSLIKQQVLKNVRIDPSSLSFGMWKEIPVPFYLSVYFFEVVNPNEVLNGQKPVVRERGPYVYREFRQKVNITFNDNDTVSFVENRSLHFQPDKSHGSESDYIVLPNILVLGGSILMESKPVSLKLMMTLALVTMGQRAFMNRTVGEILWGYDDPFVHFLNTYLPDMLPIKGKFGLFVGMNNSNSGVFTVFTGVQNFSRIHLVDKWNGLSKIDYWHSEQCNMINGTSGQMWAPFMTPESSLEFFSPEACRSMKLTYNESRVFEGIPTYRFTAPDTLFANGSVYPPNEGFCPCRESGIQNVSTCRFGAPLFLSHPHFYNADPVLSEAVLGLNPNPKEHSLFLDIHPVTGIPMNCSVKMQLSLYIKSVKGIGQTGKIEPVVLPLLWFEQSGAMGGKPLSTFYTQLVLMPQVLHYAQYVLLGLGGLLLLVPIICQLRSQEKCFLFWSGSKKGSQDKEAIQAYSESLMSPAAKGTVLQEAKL
Xi reactivation: X-chromosome reactivation activator; XiGFP mouse fibroblasts, % GFP-positive cells imaging, 3 d; cells co-treated with 5-aza-dC sensitizer; scaled so ellipticine positive control = 100%; activation, % at 7.58 µM; actives 0.055% (n = 360,000); AID 743238;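 active = mean normalized replicate activation at least 10% and every replicate at or above 10%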;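 also: 0% = median of on-plate neutral control wells and 100% = ellipticine 6 µM median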
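System: 68-5-11 XiGFP fibroblast line; Timing: 3 days compound exposure; Compound dosing: one concentration, pinned; Benchmarks: positive control ellipticine, 6 µM final; Buffer or medium: DMEM containing 5-aza-dC.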
sPLA2-III inh: Blocks human group III sPLA2 activity; Q9NZ20; QFRET BODIPY PC-A2 liposome hydrolysis, fluorescence; inhibition, % at 12.2 µM; actives 0.56% (n = 370,000); AID 743126;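 active = inhibition above mean plus 3 SD of compounds lying within the high and low control bounds, cut at about 19% in these data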;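 also: 0% = median of test compound wells and 100% = no enzyme DMSO wells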
SR-BI DiI-HDL act: enhances SR-BI lipid uptake from DiI-HDL. CHO ldlA[mSR-BI] cells, DiI-HDL uptake fluorescence, 3 h; 100 = double the neutral-control signal. activation, % at 12.5 µM. actives 0.096% (n = 320,000). AID 504775;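 active = mean replicate activation of at least 60% and every replicate at or above 60%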;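 also: 0% = median plate neutral-control signal and 100% = twice that signal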
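System: LDL receptor-deficient CHO ldlA cells overexpressing murine SR-BI | Timing: 3 h uptake period with compound, 37 °C | Medium: HEPES-buffered (25 mM, pH 7.4) F12 plus 0.5% BSA | Dosing: Single-point compound dose | Signal: Bottom-read fluorescence, 550/595 nm | Read-out: Retained DiI signal reflecting DiI-HDL uptake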
hGIII sPLA2 conf: human GIII-sPLA2 inhibition, confirmation; recombinant hGIII-sPLA2, BODIPY PC-A2 QFRET fluorescence; shares compounds with sPLA2-III inh; actives 34% (n = 2,000); inhibition, % at 12.2 µM;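 active = mean inhibition across triplicates above the hit cutoff set in the earlier primary screen, cut at about 19% in these data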;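 also: 0% = enzyme with DMSO and 100% = DMSO wells lacking enzyme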
535nm interf: optically interferes with 535nm fluorescence in sPLA2 counter-screen. actives 8.5% (n = 2,000). inhibition, % at 12.2 µM. BODIPY FL product fluorescence interference, QFRET. AID 743282. shares compounds with sPLA2-III inh;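 active = average inhibition above the solvent-only control mean plus 3 SD, cut at about 6% in these data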;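 also: 0% = DMSO with substrate plus product and 100% = DMSO with substrate alone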
BODIPY interf DR: 535nm optical interference dose response, HGIII-sPLA2 counter-screen. shares compounds with sPLA2-III inh. BODIPY FL product fluorescence interference, cell-free. IC50, µM. 240 tested, under 10 active. AID 743455;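 active = IC50 at or below 10 µM; inactive = IC50 above 10 µM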
Active calls of the source: *; . = no result shown; ! = not confirmed by another sample.

SMILES	ARNT-TACC3 inh	NSD2 HMT inh	SR-BI DiI inh	Xi reactivation	sPLA2-III inh	SR-BI DiI-HDL act	hGIII sPLA2 conf	535nm interf	others
CCN(CC)C(=O)/C=C/c1ccccc1	-8.9	.	1.4	-0.1	19.8*	-1.4	-2.5	-3.8
CN1/C(=C\C(=S)NC(=O)c2ccccc2Cl)C(C)(C)c2ccccc21	1.5	11.5	8.0	-0.1	17.6	-8.0	.	.
Cc1nn(-c2ccccc2)c(C)c1P(=O)(c1ccccc1)N(C)C (configuration not stated)	-8.2	3.1	-11.9	.	13.2	11.9	.	.
CCOC(=O)c1c(NC(=O)CSc2nnc(C)s2)sc2c1CCN(C)C2	12.2	1.6	13.2	.	-10.3	-13.2	.	.
COc1cc(C=NCC2OCCc3ccccc32)cc(OC)c1 (configuration not stated)	2.1	-2.5	-2.8	0.0	20.2*	5.3	0.1	-3.8
CSCCC(NC(=O)COc1ccccc1)C(=O)N(C)CC(=O)Nc1c(C)cccc1C (configuration not stated)	8.2	-0.6	-23.0	0.0	20.7*	23.0	0.5	-17.2
C=CCn1c(SCC(=O)N2CC(=O)Nc3ccccc32)nc2scc(-c3ccccc3)c2c1=O	.	-2.1	16.6	.	-9.1	-16.6	.	.
O=C(NC(=S)Nc1ccc(N2CCOCC2)cc1)c1cccc([N+](=O)[O-])c1	-1.8	0.1	17.0	0.7	4.4	-17.0	.	.
CCCOc1ccccc1C1NC(=O)NC(C)=C1C(=O)OCCOC (configuration not stated)	3.9	-0.1	1.9	.	20.7*	-1.9	1.9	-1.3
COCC(=O)N(c1ccc(C(C)C)cc1)C1C=CS(=O)(=O)C1 (configuration not stated)	4.1	22.3	-16.7	.	19.3*	16.7	-4.0	-8.3
Cc1occc1C(=O)N/N=C/c1ccc(N(C)C)cc1	-9.5	0.4	-7.1	0.3	-2.1	7.1	.	.
CCCNC(=S)N1CCC(C(=O)c2ccc(OC)cc2)CC1	-4.6	2.3	16.6	0.0	21.3*	-16.6	13.5	-6.8
Cc1cc(=O)oc2c(C)c(OCC(=O)N3CCN(c4ccc(F)cc4)CC3)ccc12	-1.5	5.1	.	0.0	-10.7	.	.	.
O=C(NNC(=S)Nc1ccccc1)c1ccc2ncccc2c1	3.8	-0.4	-1.4	0.1	24.0*	1.4	30.2*	-2.9	BODIPY interf DR=>122
COc1cc(N=c2ssnc2Cl)c(OC)cc1Cl	2.9	3.2	10.0	0.3	22.8*!	-10.0	33.3*	0.9	BODIPY interf DR=>122
CC(SCC(=O)NC12CC3CC(CC(C3)C1)C2)C(=O)O (configuration not stated)	23.5	-2.5	13.0	0.1	24.1*	-13.0	-2.0	-3.5
COc1ccc(Cn2ccc3ccc(-c4ccc5ccn(Cc6ccccc6F)c5c4)cc32)cc1	.	.	.	.	19.8*	.	12.7	4.6
O=C(NNC(=S)NC(=O)c1ccccc1)c1cccnc1	17.1	1.5	-14.4	0.0	9.6	14.3	.	.
O=C1O[C@H](c2ccccc2)[C@H](c2ccccc2)N2[C@H]1[C@@H](C(=O)N1CCN(c3ncccn3)CC1)[C@]1(C(=O)Nc3ccc(C#CC4(O)CCCCCC4)cc31)[C@H]2c1ccc(OCCO)cc1	21.2	.	.	.	.	.	.	.
CCc1ccccc1NC(=O)CCS(=O)(=O)c1ccc(C)cc1	-7.1	2.7	-6.8	-0.1	19.7*	6.8	-1.7	-4.1
O=C(NC(=S)Nc1ccccc1N1CCCC1)c1ccc([N+](=O)[O-])cc1	12.1	5.9	34.6	0.0	31.4*	-34.6	33.5*	3.9	BODIPY interf DR=>122
C[C@@H]1CN([C@@H](C)CO)C(=O)c2cc(NS(=O)(=O)c3ccc(F)cc3)ccc2O[C@H]1CN(C)C(=O)Nc1cccc2ccccc12	0.2	.	.	0.0	.	.	.	.
O=C(NNC(=S)Nc1ccc(Br)cc1)c1ccc(N2CCOCC2)c([N+](=O)[O-])c1	-6.7	7.0	22.2	.	24.5*	-22.2	30.1*	11.2*
Cc1ccccc1NC(=O)Nc1nc(C(N)c2ccccc2)cs1 (configuration not stated)	.	2.1	.	0.1	22.4*	.	1.1	-3.0
Cc1cc(C)nc(N/N=C/c2cccc3ccccc23)n1	-8.2	-2.1	-4.8	-0.1	19.2*	4.8	-3.2	-1.7
SMILES	ARNT-TACC3 inh	NSD2 HMT inh	SR-BI DiI inh	Xi reactivation	sPLA2-III inh	SR-BI DiI-HDL act	hGIII sPLA2 conf	535nm interf	others
S=C(c1ccccc1)N1CCN(c2ccccc2)CC1	7.8	3.4	5.7	0.1	2.8	-5.7	.	.
Cc1ccccc1N1CCN(C(=S)c2ccccc2)CC1	-9.5	-0.1	5.7	0.0	21.1*	-5.7	10.4	-3.4
NC(c1csc(Nc2cc(NCc3ccco3)ncn2)n1)c1ccccc1Cl (configuration not stated)	.	-0.9	.	0.0	23.0*	.	-5.3	-2.6
CCCC(=O)Nc1nc2c(C)c(Cl)ccc2s1	-0.8	-2.3	.	-0.1	-3.5	.	.	.
Cc1ccccc1NC(=O)Nc1ccccn1	-10.2	-1.9	-27.9	0.0	20.0*	27.9	0.3	-3.8
C=CCNC(=S)NNC(=O)c1csc(C)c1C	-19.0	-0.9	-15.5	0.4	24.3*	15.5	21.4*	-6.6
CCCOC(=O)CCCCC1SCC(NC(=O)OC)C1NC(=O)OC (configuration not stated)	-0.6	42.0	-7.4	.	19.6*	7.4	-2.2	-9.0
Cc1cccc(NC(=O)c2cccc3c2-c2ccccc2C3=O)c1C	.	0.7	.	.	0.6	.	.	.
C[C@H](CO)N1C[C@H](C)[C@@H](CN(C)C(=O)Nc2ccc(F)cc2)Oc2ccc(NC(=O)CCCCCC(=O)Nc3ccccc3N)cc2CC1=O	.	.	.	-1.0	.	.	.	.
C=CCN(C(=O)CNC(=O)c1cccs1)C(C(=O)NC(C)(C)C)c1ccccc1 (configuration not stated)	1.4	-1.0	-26.2	0.0	6.0	26.2	.	.
CCN1C(=O)CCC(C(=O)O)C1c1ccc(OC)cc1 (configuration not stated)	-3.6	-2.8	-6.5	0.5	0.9	6.5	.	.
Cn1c(CSCc2ccc(Cl)cc2)n[nH]c1=S	-4.4	-2.2	15.5	0.2	19.6*	-15.5	18.3	-2.7
CNC(=S)N1CCN(c2nc(-c3ccc(F)cc3)cs2)CC1	-0.3	-0.7	16.6	0.3	19.6*	-16.6	14.4	-0.6
O=C(NNC(=S)Nc1ccc(Br)cc1)c1ccccc1	19.1	2.5	-3.5	0.0	19.9*	3.5	21.7*	6.7*
NC(=S)N/N=C/c1c(O)c(Br)cc2oc3c(c12)CCCC3	10.0	5.1	36.6	0.3	33.1*	-36.6	31.2*	6.2*
CCCCNC(=S)NNC(=O)c1csc(C)c1C	27.0	2.0	-12.9	0.0	27.1*	12.9	29.2*	-2.0	BODIPY interf DR=>122
O=[N+]([O-])c1cc([N+](=O)[O-])c2c(=Nc3ccccc3)n(-c3ccccc3)n(O)c2c1	2.9	21.4	74.9*	0.0	34.6*	-74.9	56.2*	18.6*
Cc1ccc(-c2csc(N3CCN(c4cc5c(cc4Cl)nc(C(C)N)n5CCCO)CC3)n2)cc1 (configuration not stated)	1.3	.	22.9	0.0	22.8*	-22.9	19.7*	-2.9
